From ChEMBL document CHEMBL4020760, “Discovery of a Small Molecule Probe That Post-Translationally Stabilizes the Survival Motor Neuron Protein for the Treatment of Spinal Muscular Atrophy” (J Med Chem, 2017) come the findings set out here.

In series [1] the test system is Plasma. Nature of the series: Half life in mouse plasma at 20 mg/kg, po. The format is ADME, organism-based. The following applies: in vivo.
The test system of series [2] is Brain. Nature of the series: Tmax in mouse brain at 20 mg/kg, ip. Format: ADME, organism-based. Particulars: in vivo.
Series [3] relates to Brain. Nature of the series: Tmax in mouse brain at 20 mg/kg, po. The format is ADME, organism-based. The following applies: in vivo.
The test system of the next series is Lampyridae. Nature of the series: Effect on firefly recombinant luciferase protein. In outline:
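Compound diluted in complete DMEM and incubated with recombinant firefly luciferase (1:10 000 in passive lysis buffer, 1 mg/mL BSA); activity read with SteadyLite reagent.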

The nature of series [4]: Aqueous solubility of the compound at pH 7.4. The format is physicochemical. Particulars: aqueous solution. A digest of the protocol: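 Kinetic solubility measured in aqueous medium at pH 7.4.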
Series [5] concerns the target Survival motor neuron protein (Homo sapiens) (UniProt Q16637). Nature of the series: Stabilization of human SMN protein expressed in HEK293 cells expressing SMN2 promoter assessed as additive effect on SMN stabilization in presence of 0.1: 0.1 to 10:10 ratio of LDN-75654 to compound after 24 hrs by luciferase reporter gene assay. The format is cell-based. A digest of the protocol: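 SMN2 reporter cells exposed 24 h to the two compounds alone or combined at constant ratio, DMSO held at 0.2%, and SMN-luc read. Theoretical additive effect taken as the sum of the single-agent activities.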
Background: In a reporter assay the amount or activity of a reporter protein is the signal.

Series [6] relates to HEK293. Nature of the series: Effect on luciferase expression in human HEK293 cells expressing SV40 promoter at 10 to 30 uM after 24 hrs by luciferase reporter gene assay. The format is ADME, cell-based. Particulars: hek293, 24 h.
In series [7] the test system is HEK293. Nature of the series: Effect on p62 level in HEK293 cells at 10 uM after 8 hrs by immunoblot analysis. The format is functional, cell-based. The following applies: Homo sapiens. A digest of the protocol:
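HEK293 cells exposed 8 h to DMSO, compound or chloroquine; LC3 and p62 assessed by immunoblot.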
For orientation: A western blot detects proteins with antibodies after separation by electrophoresis.

The nature of series [8]: Half life in mouse liver microsomes. The following applies: liver microsomes. Format: ADME, microsome. In outline:
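Compound stability in mouse and human liver microsomes, expressed as half-life in min.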

In series [9] the target is Survival motor neuron protein (Homo sapiens) (UniProt Q16637). Nature of the series: Stabilization of SMN protein in 3813T fibroblasts derived from human SMA patient assessed as increase in SMN protein level after 48 hrs by SDS-PAGE and immunoblot.
Survival motor neuron protein (Homo sapiens), sequence (Q16637 whole entry, the tested form may be a part): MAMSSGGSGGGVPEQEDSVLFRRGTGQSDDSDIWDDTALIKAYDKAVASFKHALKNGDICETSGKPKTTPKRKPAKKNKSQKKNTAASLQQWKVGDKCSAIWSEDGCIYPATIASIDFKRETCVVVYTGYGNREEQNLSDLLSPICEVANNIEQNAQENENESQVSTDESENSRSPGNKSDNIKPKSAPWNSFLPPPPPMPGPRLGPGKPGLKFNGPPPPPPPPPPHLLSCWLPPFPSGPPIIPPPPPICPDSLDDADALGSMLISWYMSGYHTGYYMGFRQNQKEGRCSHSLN
Another series addresses CYP2C19 (Homo sapiens, UniProt P33261). Nature of the series: Inhibition of CYP2C19 (unknown origin) at 10 uM. Format: ADME.
A further series deals with T1, CYP2A6 (Homo sapiens, UniProt P11509).
T1 sequence (P11509 whole entry): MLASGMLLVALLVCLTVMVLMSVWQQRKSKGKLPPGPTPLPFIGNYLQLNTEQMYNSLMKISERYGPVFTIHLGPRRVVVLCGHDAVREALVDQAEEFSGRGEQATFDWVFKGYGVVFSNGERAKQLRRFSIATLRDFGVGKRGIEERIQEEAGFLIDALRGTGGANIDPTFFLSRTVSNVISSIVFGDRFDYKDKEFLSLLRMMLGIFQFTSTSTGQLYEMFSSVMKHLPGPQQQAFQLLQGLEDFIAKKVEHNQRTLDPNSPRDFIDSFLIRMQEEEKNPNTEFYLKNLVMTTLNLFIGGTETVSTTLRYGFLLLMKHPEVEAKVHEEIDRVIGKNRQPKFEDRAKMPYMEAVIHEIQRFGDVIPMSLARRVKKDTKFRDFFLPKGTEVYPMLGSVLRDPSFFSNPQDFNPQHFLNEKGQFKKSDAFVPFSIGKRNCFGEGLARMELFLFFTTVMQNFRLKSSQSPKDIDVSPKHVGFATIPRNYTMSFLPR
Nature of the series: Inhibition of CYP2A6 (unknown origin) at 10 uM. Format: ADME.

For series [10], the target named is Survival motor neuron protein (Homo sapiens) (UniProt Q16637). Nature of the series: Stabilization of SMN protein in 3813T fibroblasts derived from human SMA patient assessed as increase in SMN protein level at 2 uM after 48 hrs by SDS-PAGE and immunoblot.
Series [11] is described as follows: Fraction unbound in mouse plasma. Format: ADME, cell-free. A digest of the protocol: (§1)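 Plasma protein binding measured in mouse and human plasma and expressed as percent free.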
Series [12] relates to Plasma. Nature of the series: Half life in mouse plasma at 20 mg/kg, ip. The format is ADME, organism-based. Particulars: in vivo.
Series [13] in a line: Fraction unbound in human plasma. Format: ADME, cell-free. A digest of the protocol:
as §1

In series [14] the test system is Plasma. Nature of the series: Half life in mouse plasma after 60 mins. Format: ADME, cell-free. The following applies: 1 h.
Series [15] can be described thus: AUC (0 to 24 hrs) in mouse brain at 20 mg/kg, ip. Further details: time < 24 hr, dose 20 mg/kg, route intraperitoneal. The format is ADME, organism-based.
Series [16] has as its system Renilla. Nature of the series: Effect on renilla recombinant luciferase protein.
Series [17] deals with Plasma. Nature of the series: Cmax in mouse plasma at 20 mg/kg, ip. The format is ADME, organism-based. Also noted: dose 20 mg/kg, route intraperitoneal. Particulars: in vivo.
Series [18] concerns the target Survival motor neuron protein (Homo sapiens) (UniProt Q16637). Nature of the series: Stabilization of human luc fused SMN protein expressed in HEK293 cells at 10 uM after 24 hrs in presence of 10 uM cycloheximide by luciferase reporter gene assay. The format is cell-based. In outline:
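SMN2-luciferase reporter cells were maintained in high-glucose DMEM with 10% FBS, Pen/Strep and hygromycin at 37 °C. They were treated at the same time with cycloheximide (10 μM), to block protein synthesis, and with compound or DMSO. Cells were lysed at set time points, and SMN2-luc (firefly) and Renilla-luc activities were read by dual-luciferase assay.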

In the next series the target is CYP2D6 (Homo sapiens, UniProt P10635). Nature of the series: Inhibition of CYP2D6 (unknown origin) at 10 uM. The format is ADME.
CYP2D6, sequence (P10635 whole entry): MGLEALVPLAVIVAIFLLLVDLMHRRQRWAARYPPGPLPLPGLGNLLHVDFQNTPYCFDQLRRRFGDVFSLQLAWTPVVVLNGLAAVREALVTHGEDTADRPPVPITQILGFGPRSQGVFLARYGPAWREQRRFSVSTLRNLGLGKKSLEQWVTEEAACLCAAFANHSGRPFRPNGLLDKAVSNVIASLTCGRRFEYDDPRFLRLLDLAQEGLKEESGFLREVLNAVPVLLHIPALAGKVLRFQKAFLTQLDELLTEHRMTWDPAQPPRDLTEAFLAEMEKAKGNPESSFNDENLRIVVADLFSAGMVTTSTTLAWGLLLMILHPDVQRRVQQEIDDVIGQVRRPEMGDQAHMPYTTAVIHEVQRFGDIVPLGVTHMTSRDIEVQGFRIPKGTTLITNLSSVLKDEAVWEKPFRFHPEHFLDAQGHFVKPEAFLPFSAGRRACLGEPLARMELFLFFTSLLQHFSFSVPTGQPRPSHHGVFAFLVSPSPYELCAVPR
Series [19] relates to Renilla. Nature of the series: Effect on renilla recombinant luciferase protein expressed in HEK293 cells at 10 uM after 24 hrs in presence of 10 uM cycloheximide by renilla luciferase reporter gene assay. The format is cell-based. A digest of the protocol: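 SMN2-luc reporter cells given cycloheximide (10 μM) together with compound (10 μM) or DMSO. Lysed at set time points; SMN-luc and Renilla-luc activities measured.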

Series [20] deals with Plasma. Nature of the series: Tmax in mouse plasma at 20 mg/kg, po. Format: ADME, organism-based. The following applies: in vivo.

As a reminder, the Tmax is the time at which the peak concentration occurs. A word on the solubility (kinetic): it is solubility judged after dilution from a stock solution rather than from solid. For orientation: half-life means the time in which the quantity being followed falls by half. High values mean slow loss, low ones fast loss. As a reminder, the inhibition is the change of the read-out against control, counted positive when it falls. A high value points to strong suppression. The fraction unbound is the share of the substance not bound to proteins or other matrix. Read a low fraction unbound as little free substance. One may read the AUC(0-t) as the area under the concentration-time curve up to a stated or last time point. In general, Cmax refers to the maximum level reached in the sampled fluid or tissue.

In brackets after ≈: the same amount, converted by molar mass. Activity calls are given as the source filed them. The calls are words filed in the database; no cut-off is given here.

CYP2C19, sequence (P33261 whole entry): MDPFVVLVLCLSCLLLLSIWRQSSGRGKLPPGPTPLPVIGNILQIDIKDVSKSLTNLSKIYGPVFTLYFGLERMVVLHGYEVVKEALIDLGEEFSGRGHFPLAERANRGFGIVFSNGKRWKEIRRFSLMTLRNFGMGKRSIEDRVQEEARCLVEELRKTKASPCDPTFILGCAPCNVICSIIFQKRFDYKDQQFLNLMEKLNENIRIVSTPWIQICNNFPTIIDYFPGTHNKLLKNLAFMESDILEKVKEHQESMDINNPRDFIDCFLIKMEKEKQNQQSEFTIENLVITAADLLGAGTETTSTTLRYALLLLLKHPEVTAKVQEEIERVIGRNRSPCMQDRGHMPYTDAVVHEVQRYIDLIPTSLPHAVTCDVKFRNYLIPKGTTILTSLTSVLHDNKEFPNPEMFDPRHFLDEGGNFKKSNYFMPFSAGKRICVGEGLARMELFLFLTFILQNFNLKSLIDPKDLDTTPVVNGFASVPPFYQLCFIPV

On to `O=C(Nc1ncc(C2(O)CCC2)s1)c1ccc(F)c(Cl)c1`, for which the t1/2 in the series with Plasma [1] turned out to be 3.4 h; in the series on Plasma [12] it was 2.2 h; in the series with Plasma [14], 326 min. For the same compound, the Tmax with Brain [2], in the series with Brain [3] and with Plasma [20] was 30 min in each case. Also, the outcome (with Lampyridae; in series [5]; in the series on HEK293 [7]; with Renilla [16]; in the series with Renilla [19]) was inactive. In [4], the solubility (kinetic) was 31 µM (≈ 10.1 µg/mL). Also, the figures for the Activity entry (with HEK293 [6]; in series [9]) were “Non-Toxic” and “Dose-dependent effect”, respectively. The same compound returned a half-life in series [8] of 39 min. The inhibition at 10 µM against CYP2C19, at CYP2A6 and against CYP2D6 was less than 50% each time. For the same compound, the fold change (FC) in series [10] worked out at 2. The fraction unbound stood at 0.047 in [11] and 0.035 in series [13]. This compound came in with an AUC(0-t) at 24 h in [15] of 51300 ng·h/mL. In addition, the Cmax in the series on Plasma [17] was 7660 ng/mL. Further, the outcome in [18] was Active.
